Calls of active or inactive are those of the source. The rule behind the calls is not given here.

Data set [1] deals with Rattus norvegicus. Briefly: In vivo inhibition of SCD1 in Lewis rat liver microsome at 15 mg/kg, ip administered qd for 2 days. The class given is functional. To be noted: 48 h, route intraperitoneal. An outline of the steps: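 Lewis rats fed high-carbohydrate diet for one week, fasted 4 h, then dosed orally (0.1–1 mg/kg in 0.2% Tween 20/1% CMC; n = 4), killed 4 h later; ip arm 15 mg/kg once daily for two days. Liver microsomes prepared, SCD1 activity measured by tritiated water release from [9,10-3H]stearoyl-CoA. Mean ± SD of at least four rats.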
(In general: Liver microsomes are vesicles of endoplasmic reticulum, rich in cytochrome P450 enzymes.)

Data set [2] in a line: Metabolic stability in rat liver microsome after 30 mins by LC/MS/MS analysis. Format: ADME. To be noted: liver microsomes, read-out: Stability. An outline of the steps: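 Compound incubated 30 min with rat liver microsomes; percent parent remaining by LC/MS/MS.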
Data set [3] can be described thus: Protein binding in plasma (unknown origin). The conditions noted are these: read-out: PPB (converted). Format: ADME, cell-free.
The nature of data set [4]: Apparent permeability from apical to basolateral side in human Caco2 cells. Format: ADME, cell-based. To be noted: Caco-2. In outline: (§1)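 Caco-2 monolayers; apparent permeability a-to-b and b-to-a reported in 10⁻⁶ cm/s.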
Data set [5] addresses CYP2D6 (Homo sapiens, UniProt P10635). In words: Inhibition of CYP2D6 (unknown origin) at 10 uM. The class given is ADME.
Data set [6] has as its target CYP2C19 (Homo sapiens, UniProt P33261). Briefly: Inhibition of CYP2C19 (unknown origin) at 10 uM. The class given is ADME.
Data set [7] has as its target CYP2C9 (Homo sapiens, UniProt P11712). In words: Inhibition of CYP2C9 (unknown origin) at 10 uM. The class given is ADME.
Data set [8] has as its target CYP3A4 (Homo sapiens, UniProt P08684). Briefly: Inhibition of CYP3A4 (unknown origin) at 10 uM. Format: ADME.
Data set [9] has as its target T1, Acyl-CoA desaturase 1 (Mus musculus, UniProt P13516).
T1 sequence (P13516 whole entry): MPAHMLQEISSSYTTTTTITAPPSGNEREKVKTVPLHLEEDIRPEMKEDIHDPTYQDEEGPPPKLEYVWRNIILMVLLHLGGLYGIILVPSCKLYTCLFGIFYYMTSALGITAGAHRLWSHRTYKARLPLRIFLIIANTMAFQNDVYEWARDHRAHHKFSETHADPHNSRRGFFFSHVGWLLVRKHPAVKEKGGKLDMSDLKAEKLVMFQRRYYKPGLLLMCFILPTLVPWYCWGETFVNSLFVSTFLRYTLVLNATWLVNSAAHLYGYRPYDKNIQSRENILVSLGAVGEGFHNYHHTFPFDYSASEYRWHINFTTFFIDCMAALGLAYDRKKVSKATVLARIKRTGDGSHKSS
Briefly: Inhibition of SCD1 in ICR mouse liver microsome using [9,10 3H]- stearoyl-Coenzyme A substrate assessed as decreased production of tritiated water after 20 min by scintillation counting analysis.

Data set [10] deals with Acyl-CoA (8-3)-desaturase (Rattus norvegicus) (UniProt Q920R3). In words: Inhibition of delta5 desaturase in Sprague-Dawley rat liver microsome at 10 uM. The class given is microsomes.
Sequence of Acyl-CoA (8-3)-desaturase (Rattus norvegicus) (Q920R3 whole entry, looked up): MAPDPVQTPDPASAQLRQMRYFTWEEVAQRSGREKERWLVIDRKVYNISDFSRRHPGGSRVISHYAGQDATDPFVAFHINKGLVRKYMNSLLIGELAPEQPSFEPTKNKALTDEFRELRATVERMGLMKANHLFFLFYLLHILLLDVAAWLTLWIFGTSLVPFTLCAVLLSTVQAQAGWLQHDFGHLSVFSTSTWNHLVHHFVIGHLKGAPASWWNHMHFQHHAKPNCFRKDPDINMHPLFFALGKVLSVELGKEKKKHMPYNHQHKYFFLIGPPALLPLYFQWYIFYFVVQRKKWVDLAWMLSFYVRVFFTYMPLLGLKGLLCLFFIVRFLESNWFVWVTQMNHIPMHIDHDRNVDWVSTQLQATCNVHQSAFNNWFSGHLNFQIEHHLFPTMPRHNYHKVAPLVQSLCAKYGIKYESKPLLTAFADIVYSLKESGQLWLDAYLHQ
The nature of data set [11]: Oral bioavailability in Lewis rat at 5 mg/kg. Format: ADME, organism-based. To be noted: in vivo. An outline of the steps:
(§2)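 Lewis rats, IV 3 mg/kg and PO 10 mg/kg unless otherwise stated (some at PO 5 mg/kg, IV 1 mg/kg, or IV 1/PO 2 mg/kg). At least two rats IV, three rats PO, averaged. Plasma t1/2 (h), AUC 0–∞ (μM·h), Vss (L/kg), clearance ((L/h)/kg), Cmax (μM), Tmax (h), oral bioavailability (%).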

The nature of data set [12]: Cmax in Lewis rat at 5 mg/kg, po. Format: ADME, organism-based. On the set-up: dose 5 mg/kg, route oral. To be noted: in vivo. An outline of the steps: as §2
The nature of data set [13]: Tmax in Lewis rat at 5 mg/kg, po. On the set-up: dose 5 mg/kg, route oral. The conditions noted are these: in vivo. Format: ADME, organism-based. An outline of the steps: as §2
Data set [14] in a line: Clearance in Lewis rat at 3 mg/kg, iv. The class given is ADME, organism-based. The conditions noted are these: in vivo. On the set-up: dose 3 mg/kg, route intravenous. An outline of the steps:
as §2

A short description of data set [15]: Volume of distribution at steady state in Lewis rat at 3 mg/kg, iv. To be noted: in vivo, read-out: Vdss. The class given is ADME, organism-based. On the set-up: dose 3 mg/kg, route intravenous. An outline of the steps: as §2
The nature of data set [16]: Half life in Lewis rat at 3 mg/kg, iv. To be noted: in vivo. On the set-up: dose 3 mg/kg, route intravenous. Format: ADME, organism-based. In outline: as §2
Data set [17] can be described thus: Apparent permeability from basolateral to apical side in human Caco2 cells. The class given is ADME, cell-based. To be noted: Caco-2. An outline of the steps: as §1
Background: Caco-2 cells form a polarised layer with tight junctions and transporters.

Data set [18] concerns the target Acyl-CoA 6-desaturase (Rattus norvegicus) (UniProt Q9Z122). In words: Inhibition of delta6 desaturase in Sprague-Dawley rat liver microsome using cis,cis-9,12-octadecadienoic acid substrate at 10 uM.

Sequence of CYP2D6 (P10635 whole entry): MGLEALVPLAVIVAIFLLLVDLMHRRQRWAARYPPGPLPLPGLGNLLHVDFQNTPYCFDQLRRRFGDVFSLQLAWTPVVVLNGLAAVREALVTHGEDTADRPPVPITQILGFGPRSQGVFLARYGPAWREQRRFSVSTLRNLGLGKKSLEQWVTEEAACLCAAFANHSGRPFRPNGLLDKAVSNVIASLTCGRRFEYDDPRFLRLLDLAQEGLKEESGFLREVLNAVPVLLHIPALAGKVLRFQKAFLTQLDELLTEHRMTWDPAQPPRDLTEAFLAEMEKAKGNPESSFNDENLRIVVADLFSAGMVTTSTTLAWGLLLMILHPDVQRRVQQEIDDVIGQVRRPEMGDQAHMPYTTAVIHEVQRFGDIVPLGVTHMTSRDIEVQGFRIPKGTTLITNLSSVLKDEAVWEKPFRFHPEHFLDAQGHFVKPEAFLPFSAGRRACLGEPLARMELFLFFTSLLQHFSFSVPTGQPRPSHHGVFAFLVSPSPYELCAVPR
Sequence of CYP3A4 (P08684 whole entry): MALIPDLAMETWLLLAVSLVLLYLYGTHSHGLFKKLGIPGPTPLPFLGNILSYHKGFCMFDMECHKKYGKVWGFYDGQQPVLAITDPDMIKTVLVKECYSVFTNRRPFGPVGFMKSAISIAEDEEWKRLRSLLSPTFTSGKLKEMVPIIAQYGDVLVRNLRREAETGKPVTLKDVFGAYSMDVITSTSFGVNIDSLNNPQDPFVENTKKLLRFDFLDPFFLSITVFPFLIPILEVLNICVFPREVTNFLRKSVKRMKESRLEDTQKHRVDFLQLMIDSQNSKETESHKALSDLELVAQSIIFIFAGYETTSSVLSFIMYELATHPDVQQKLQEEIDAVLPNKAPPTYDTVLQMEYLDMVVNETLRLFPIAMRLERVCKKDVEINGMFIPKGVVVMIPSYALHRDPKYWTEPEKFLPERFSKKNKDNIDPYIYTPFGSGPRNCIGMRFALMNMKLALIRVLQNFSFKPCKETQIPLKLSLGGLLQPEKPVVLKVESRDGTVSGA
Sequence of Acyl-CoA 6-desaturase (Rattus norvegicus) (Q9Z122 whole entry, looked up): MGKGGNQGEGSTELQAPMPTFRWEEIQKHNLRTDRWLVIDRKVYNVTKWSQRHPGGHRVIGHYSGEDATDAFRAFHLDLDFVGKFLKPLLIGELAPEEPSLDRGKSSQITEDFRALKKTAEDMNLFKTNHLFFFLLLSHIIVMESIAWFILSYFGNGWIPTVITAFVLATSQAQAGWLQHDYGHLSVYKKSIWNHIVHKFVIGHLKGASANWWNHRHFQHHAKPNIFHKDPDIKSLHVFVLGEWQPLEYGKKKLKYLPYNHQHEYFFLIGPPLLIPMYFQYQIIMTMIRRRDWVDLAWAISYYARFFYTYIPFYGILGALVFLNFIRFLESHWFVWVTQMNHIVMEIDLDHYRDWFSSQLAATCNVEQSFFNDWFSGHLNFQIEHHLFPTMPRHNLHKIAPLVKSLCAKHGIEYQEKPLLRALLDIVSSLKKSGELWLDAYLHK
Sequence of CYP2C9 (P11712 whole entry): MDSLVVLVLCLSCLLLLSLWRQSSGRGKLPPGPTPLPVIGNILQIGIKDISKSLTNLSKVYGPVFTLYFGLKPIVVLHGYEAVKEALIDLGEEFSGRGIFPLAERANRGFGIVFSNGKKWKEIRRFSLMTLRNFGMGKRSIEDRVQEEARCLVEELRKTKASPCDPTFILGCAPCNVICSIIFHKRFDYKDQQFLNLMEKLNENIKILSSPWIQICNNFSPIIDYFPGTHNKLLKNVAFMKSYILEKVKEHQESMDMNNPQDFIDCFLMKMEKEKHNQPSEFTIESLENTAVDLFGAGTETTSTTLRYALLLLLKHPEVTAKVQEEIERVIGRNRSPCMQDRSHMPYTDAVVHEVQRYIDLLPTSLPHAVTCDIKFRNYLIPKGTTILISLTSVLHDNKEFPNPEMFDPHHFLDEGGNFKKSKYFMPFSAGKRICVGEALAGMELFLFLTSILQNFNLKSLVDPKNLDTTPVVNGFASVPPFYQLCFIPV
Sequence of CYP2C19 (P33261 whole entry): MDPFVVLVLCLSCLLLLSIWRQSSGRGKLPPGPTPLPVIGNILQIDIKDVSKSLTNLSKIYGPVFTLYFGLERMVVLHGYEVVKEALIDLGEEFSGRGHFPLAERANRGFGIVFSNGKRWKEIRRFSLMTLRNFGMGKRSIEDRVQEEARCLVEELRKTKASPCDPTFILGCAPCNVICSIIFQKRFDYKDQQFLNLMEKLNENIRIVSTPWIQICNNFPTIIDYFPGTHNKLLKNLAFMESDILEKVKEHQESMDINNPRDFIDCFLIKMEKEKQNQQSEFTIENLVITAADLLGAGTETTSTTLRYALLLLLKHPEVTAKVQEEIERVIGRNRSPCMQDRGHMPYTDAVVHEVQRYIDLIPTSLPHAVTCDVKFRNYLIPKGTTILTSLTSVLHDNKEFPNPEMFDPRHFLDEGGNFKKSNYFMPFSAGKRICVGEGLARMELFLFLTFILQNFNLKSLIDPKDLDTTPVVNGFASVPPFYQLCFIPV

As usually defined, the inhibition in vivo is the drop in the measured response relative to a control, in per cent. Low readings indicate a response near the control, high ones a response far below the control. Usually Papp A→B stands for how fast a substance crosses the layer from the apical side. As usually defined, the inhibition is the share of the control response that was lost under treatment. As a reminder, the IC50 is the concentration that gives 50% inhibition. In data set [1], `CC(C)CCNC(=O)c1ccc(N2CCN(C(=O)c3ccccc3C(F)(F)F)CC2)nn1` returned an inhibition in vivo at 15 mg/kg of 40%. The remaining at 0.5 h in [2] is 57%. In addition, the fraction unbound in data set [3] was 0.22. The Papp A→B in [4] was determined as 25 ×10⁻⁶ cm/s. Moreover, the inhibition at 10 µM in data set [5], in data set [6], in [7] and in data set [8] was less than 50% each time. In addition, the IC50 in data set [9] amounted to 26 nM.

As usually defined, the bioavailability is the share of a dose that reaches the circulation, judged against a reference dose that is usually intravenous. The low end stands for poor availability, the high end for good availability. As usually defined, the Cmax is the highest concentration seen after dosing. The term Tmax denotes the time at which the peak concentration occurs. Broadly, the clearance is the rate of elimination divided by the concentration. By half-life is commonly meant how long it takes for the measured level to halve. Higher therefore signals slow decline. A word on the Papp B→A: it is how fast a substance crosses the layer from the basolateral side. In the case of `O=C(NCCC1CC1)c1ccc(N2CCN(C(=O)c3ccccc3C(F)(F)F)CC2)nn1`, the inhibition entry in [10] and in [18] was “inactive” in each case. For the same compound, the bioavailability in data set [11] turned out to be 46%. The compound also registered a Cmax in [12] of 900 nM. For the same compound, the Tmax in data set [13] was determined as 1 h. For the same compound, the clearance in data set [14] is 31.7 mL/min/kg. Further, in [15], the Vd was 2.2 L/kg. This compound showed a half-life in data set [16] of 1 h. In data set [1], this compound returned an inhibition in vivo at 15 mg/kg of more than 60%. For the same compound, the Papp B→A in [17] amounted to 22 ×10⁻⁶ cm/s. Also, the remaining at 0.5 h in data set [2] was determined as 76%. In addition, the Papp A→B in data set [4] was found to be 24 ×10⁻⁶ cm/s. Moreover, the IC50 in data set [9] came to 25 nM.
